From PMC8341738 (RSC Chemical Biology, 2021)

What was measured:
Fra1 [1] = target: T1, Fra1 (Homo sapiens, UniProt P15407); assay: Isothermal titration calorimetry, Fra1W titrated into Fra1; type: binding
T1 sequence (P15407 129-162): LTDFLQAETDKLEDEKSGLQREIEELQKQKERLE

cJun [2] = assay: Circular dichroism spectra, mixture with cJun; type: binding; settings: CD at 20 °C, mixed with cJun, 150 μM total peptide, pH 7.0
cJun [3] = assay: Size-exclusion chromatography, mixture with cJun; type: binding; settings: cJun–Fra1W mixture, 20 μM total peptide, pH 7.0; monomeric
Outline: (§1)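 Peptide mixture at 20 μM total peptide in 10 mM potassium phosphate, 100 mM KF, pH 7.0, run at room temperature on a peptide gel-filtration column at 0.5 mL min⁻¹. Elution times compared against previously characterised monomeric and heterodimeric coiled-coil reference peptides.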

[4] = Circular dichroism spectra, peptides in isolation; type: physicochemical; settings: CD, 150 μM total peptide, 10 mM potassium phosphate, 100 mM potassium fluoride, pH 7.0
[5] = Size-exclusion chromatography, single peptides; type: physicochemical; settings: Superdex Peptide 10/300 GL; 20 μM total peptide; 10 mM potassium phosphate, 100 mM potassium fluoride, pH 7.0; 0.5 mL min^−1; room temperature; monomeric
Fra1–cJun = assay: CD dimer exchange experiments; type: binding; settings: CD at 20 °C, 150 μM total, equimolar, pH 7.0
Outline: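 Dimer exchange by CD: equimolar peptide mixtures at 150 μM total peptide in 10 mM potassium phosphate, 100 mM potassium fluoride, pH 7.0. Equilibrated spectra recorded at 20 °C in a 1 mm cell, 300–190 nm in 1 nm steps, 0.5 s per wavelength, three scans averaged. Data expressed as mean residue ellipticity and superimposed across mixing orders.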

cJun [6] = assay: CD thermal denaturation, mixture with cJun; type: binding; settings: cJun–Fra1W; CD at 222 nm, 150 μM total peptide, pH 7
Outline: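 Equimolar peptide pair at 150 μM total in 10 mM potassium phosphate, 100 mM KF, pH 7. Ellipticity at 222 nm recorded from 0 to 90 °C in 1 °C steps with a 30 s pause at each step, signal averaged over 4 s. Reversible curves (≥95%) were least-squares fitted to a two-state model (modified Gibbs–Helmholtz) to give Tm.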

Fra1 [7] = target: T1, Fra1; assay: Protein-fragment complementation assay; type: cell-based; settings: competition selection in liquid M9 medium, ten rounds, E. coli
Fra1 [8] = target: T1, Fra1; assay: Size-exclusion chromatography, mixture with Fra1; type: binding; settings: Fra1–Fra1W mixture, 20 μM total peptide, pH 7.0; dimeric
Outline: as §1

Fra1 [9] = target: T1, Fra1; assay: Circular dichroism spectra, 1:1 mixture with Fra1; type: binding; settings: 1:1 with Fra1, 150 μM total peptide, pH 7.0
Outline: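 Fra1 and test peptide mixed 1:1 at 75 μM each (150 μM total) in 10 mM potassium phosphate, 100 mM KF, pH 7.0. Far-UV CD in a 1 mm cell, 300–190 nm, 1 nm steps, 0.5 s per point, three scans averaged. Spectra taken at 20 °C, at 5 °C, and at 20 °C after thermal denaturation to check refolding. Reported as mean residue ellipticity; 222/208 ratio used to judge oligomerisation.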

With “Ac-KAAALKQKAYALKQQIAALKKQVAALKQKIAALK-NH2 [Fra1W]” the Kd (Fra1 [1]) was 917 nM, the “N (stoichiometric measure of binding)” value (Fra1 [1]; ITC, 20 °C, pH 7.0) was 1.06 and the “CD signal vs averaged homomeric signals” value (cJun [2]) was “superimposed with the averaged homomeric signals”. The “SEC elution time (oligomeric state)” value (cJun [3]) was “approximately 20 min”, the helical content [4] was 60% and the “SEC elution time (oligomeric state)” value [5] was “approximately 20 min”. The “dimer exchange on addition of Fra1W to Fra1–cJun” value (Fra1–cJun) was “an increase in signal was observed”, the “dimer exchange on addition of Fra1 to cJun–Fra1W” value (Fra1–cJun) was “the CD signal increased from the average of the component samples” and the “dimer exchange on addition of cJun to Fra1–Fra1W” value (Fra1–cJun) was “no exchange of binding partner had occurred”. For the same substance, the “thermal denaturation profile vs average of component peptides” value (cJun [6]) was “no difference from the average of the component peptides”, the PCA selection outcome (Fra1 [7]) was “one clean DNA sequence in the pool after ten rounds of competition selection passaging” and the “SEC elution time (oligomeric state)” value (Fra1 [8]) was “approximately 19 min”. The “CD signal vs averaged homomeric signals” value (Fra1 [9]; CD at 20 °C) was “an increase from the averaged homomeric signals of Fra1 and Fra1W”, the 222/208 nm ratio (Fra1 [9]; CD) was 1.06 and the “α-helical content of Fra1–Fra1W complex” value (Fra1 [9]; CD) was 75%. For the same substance, the “α-helical content relative to Fra1 in isolation” value (Fra1 [9]; CD) was “more than three times that of the target Fra1 in isolation”.
